Among the data in PubChem BioAssay AID651560 (Sanford-Burnham Center for Chemical Genomics, 2012) are inhibition values, retold here.

In all, about 360,000 compounds went through this assay and about 820 (0.23%) were called active. For the sample, actives were picked, then their nearest neighbours and some compounds at random. Unmarked numbers belong to inactive results.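 How the source made its calls: active means compounds that cut the enzyme signal by at least half of the control window in the single-dose screen; inactive means the rest.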

Chain of Low molecular weight phosphotyrosine protein phosphatase (Homo sapiens) (P24666 whole entry, looked up): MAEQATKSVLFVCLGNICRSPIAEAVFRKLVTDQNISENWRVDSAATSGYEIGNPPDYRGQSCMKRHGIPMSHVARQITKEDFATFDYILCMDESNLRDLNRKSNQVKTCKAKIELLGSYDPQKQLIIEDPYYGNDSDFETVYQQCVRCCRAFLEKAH

The test addresses Low molecular weight phosphotyrosine protein phosphatase (Homo sapiens) (UniProt P24666). As to the kind of experiment: inhibition of human LMPTP-A enzyme – biochemical, fluorescence intensity, uHTS, primary screen (AID 651560).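 Further: plate controls were DMSO wells with enzyme plus substrate for no effect and substrate without enzyme for full effect.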 Conditions: recombinant LMPTP-A, OMFP fluorogenic substrate, at 20 µM, active compounds read high. The method, boiled down:
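Buffer or medium: Bis-Tris pH 6.0, DTT, detergent; Assay system: LMPTP-A enzyme; Quantity: 0.625 nM enzyme; Detection: endpoint fluorescence intensity; Times: 50 min dark incubation at room temperature; Controls: substrate-only low control, DMSO enzyme-plus-substrate high control; Doses: single 20 µM dose; Read-out: percent inhibition versus substrate-only and uninhibited controls; Reagent: 400 µM OMFP.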
For orientation: inhibition means the relative decrease from the control value, in per cent. On to `CS(=O)(=O)c1ccc(C(=O)NNC(=O)c2cccs2)cc1`, for which the inhibition is -1.18%.
The value for `O=C(CCCOc1ccccc1)NNC(=O)c1ccc(Cl)cc1` was -0.0475%; that for `Cc1cc(-c2nc(C)c(-c3nnc(SCC(=O)Nc4ccccc4)n3C)s2)no1` was -0.511%.
With `CCOC(=O)C1(CC2CCCCO2)CCN(Cc2nc(-c3cccs3)oc2C)CC1` (centres undefined) the figure was 0.186%.
Consider `O=C(Nc1cccc(Cl)c1)C1CCCN(c2cnccn2)C1` (centres undefined), for which the inhibition was -0.511%.
As for `Cc1ccc(S(=O)(=O)N2[C@@H](c3ccc(Br)cc3)C(C(=O)O)=C[C@H]2CC2CCCC2)cc1`, the inhibition is 0.284%.
The value for `CCN(CC)CCNC(=O)c1sc2ncn(CC(=O)Nc3ccc(C)c(Cl)c3)c(=O)c2c1C` was -0.286%.
The value for `CCOC(=O)N1CCN(C(=S)Nc2ccc(C)cc2C)CC1` was -1.47%.
For the compound `CCOc1cccc(OCCCOc2cccc3cccnc23)c1`, the inhibition was 3.69%.
As for `Cc1cccc(NC(=S)N(CCN(C)C)C(C)c2ccco2)c1` (centres undefined), the inhibition is -1.32%.
The value for `O=C(NCc1ccc2c(c1)OCO2)c1sccc1Br` was -0.435%; that for `O=C(Nc1cccnc1)c1cc2cc(Br)ccc2oc1=O` was 45.7%.
With `CCC(C)Cn1c(O)cc2nn(-c3nc4ccccc4s3)c(=O)c-2c1C` (centres undefined) the figure was 52.5% (active).
With `COc1ccc(CC(=O)Nc2sc(Cc3ccccc3)c(C)c2C(N)=O)cc1`, the inhibition is 0.191%.
Consider `COc1ccc(NC(=O)c2cc(=O)[nH]c3ccccc23)cc1S(=O)(=O)N1CCOCC1`, for which the inhibition was -0.651%.
With `Cc1cc2c(cc1C)N(C(=O)CN1C(=O)c3ccccc3C1=O)C(C)(C)c1ssc(=S)c1-2` the figure was 2.43%; with `O=C(Cn1cnc2c(nnn2-c2ccccc2)c1=O)N1CCC(Cc2ccccc2)CC1`, 1.23%; with `CC1CCCC(C)N1C(=O)COC(=O)c1ccccc1C(=O)c1ccccc1` (centres undefined), -1.53%.
With `Cc1c(Nc2nc3ccccc3nc2NS(=O)(=O)c2cccs2)c(=O)n(-c2ccccc2)n1C` the figure was -0.947%.
The value for `Cn1ccc(=Nc2ccc(NC(=O)c3ccc(N=c4ccn(C)c5ccc([N+](=O)[O-])cc45)cc3)cc2)cc1` was 78% (active); that for `C=C1c2c(Cl)ccc(O)c2C(O)=C2C(=O)[C@]3(O)C(O)=C(C(N)=O)C(=O)[C@@H](N(C)C)[C@@H]3[C@@H](O)C12` (some centres undefined) was 72.5% (active); that for `COc1cc([N+](=O)[O-])ccc1NC(=S)N1CCN(c2ccccn2)CC1` was 0.0311%.
With `CCOc1ccc(-c2nc(N)ncc2-c2ccccc2OC)c(O)c1`, the inhibition is 53.5% (active).
As to `C/C(=N\Nc1nc2ccccc2[nH]1)c1cccs1`, the inhibition is 1.27%.
Turning to `C[C@H](NC(=O)NCCc1ccccc1)C(=O)O`, the inhibition is 0.573%.
The value for `CCOC(=O)C1CCN(C(=O)c2ccc3c(=O)n4nc(Nc5ccccc5CC)sc4nc3c2)CC1` was 1.95%; that for `Nc1nc(C23CC4CC(CC(C4)C2)C3)cs1` was -0.25%; that for `CC(CO)NCC12CC3CC(CC(C3)C1)C2` (centres undefined) was -1.02%.
The value for `CCN([C@H](CO)C(C)C)S(=O)(=O)c1ccccc1Br` was -1.46%; that for `C/C(=N\Nc1ccc(S(N)(=O)=O)cc1[N+](=O)[O-])c1cccs1` was 57.1% (active); that for `COc1ccc2c(C)c(CCC(=O)NC3CC3)c(=O)oc2c1C` was -1.16%.
With `COc1ccc(C#Cc2c(-c3ccc(OC)cc3)oc3ccc(-c4ccc5c(c4)OCO5)cc23)cc1` the figure was 0.696%; with `Cc1ccc(C(=O)NNC(=O)c2cc3cc4ccccc4nc3s2)cc1`, 50.6% (active).
For the compound `Fc1ccccc1OCCSc1nc2ccccc2o1`, the inhibition is 1.37%.
With `CCCCNC(=O)Cn1nc(C)c(S(=O)(=O)N2CCOCC2)c1C` the figure was -0.848%; with `Cc1ccc(S(=O)(=O)CCC(=O)OCC(=O)N(C)C2CCS(=O)(=O)C2)cc1` (centres undefined), -1.13%; with `COc1cccc(CNc2nc(NCc3cccs3)nc3ccsc23)c1`, 27%.
With `CC1(C)CC(=O)C2=C(C1)N=C1SCCC(=O)N1C2c1ccc(C(F)(F)F)cc1` (centres undefined) the figure was 0.279%.
The value for `COc1cc(OC)cc(C(=O)NNC(=O)Cc2cccs2)c1` was 1.69%; that for `Cc1cccc(NC(=O)CSc2nnc(CCCCCNC(=O)OC(C)(C)C)o2)c1C` was -0.643%; that for `COc1ccc2[nH]c(=O)c(-c3noc(-c4ccc(F)cc4)n3)cc2c1` was 48.8% (active).
As for `COCCNc1nc(NCc2ccc(NC(C)=O)cc2)c2sccc2n1`, the inhibition was 51.4% (active).
On to `COC(=O)CN1C(C)=Nc2ccc(Br)cc2C1c1ccccc1` (centres undefined), for which the inhibition is -0.193%.
With `CCOCCCNS(=O)(=O)Cc1ccccc1` the figure was -0.147%.
The value for `Cc1ccc(C(=O)N/C(=C\c2ccco2)C(=O)N2CCSCC2)cc1C` was -0.858%; that for `Cc1ccccc1OCC(=O)NNC(=O)c1ccc(-n2cncn2)c([N+](=O)[O-])c1` was -1.02%.
The value for `CCOC(=O)N1CCN(Cc2nc3ccc([N+](=O)[O-])cc3c(=O)n2-c2cccc(OC)c2)CC1` was -0.855%; that for `O=c1cc(N2CCCCC2)c(-c2ccccc2)nn1Cc1cccc(F)c1` was -0.671%.
For `O=C1NC(O)CCN1C1CC(O)C(CO)O1` (centres undefined), the inhibition was -0.47%.
With `CCSc1nc2c(c(=O)[nH]1)C(c1cccnc1)C(C(=O)OC(C)C)=C(C)N2` (centres undefined), the inhibition is -1.3%.
With `COc1cc(CCN=Cc2ccccc2O)c([N+](=O)[O-])cc1OC` the figure was 0.174%; with `Cc1ccc(O/C=C2\OC(=O)c3ccccc32)cc1`, -1.45%; with `CCOC(=O)Cn1c2c(c(-c3ccccc3OC)cc1=O)CCCC2`, 2.39%.
Turning to `CN(C(=O)COC(=O)c1cc(-c2ccco2)nc2ccccc12)C1CCS(=O)(=O)C1` (centres undefined), the inhibition is 66.6% (active).
Consider `CC(=O)c1ccccc1NC(=O)CC1(CC(=O)O)CCCCC1`, for which the inhibition is -1.06%.
With `O=S(=O)(NN=C1CCCCCCC1)c1ccc(Br)cc1` the figure was 0.285%; with `Cn1c(=O)c(=O)n(C)c2cc(S(=O)(=O)CCC(=O)N3CCCCC3)ccc21`, -0.491%.
The value for `C[C@H](CO)N1C[C@H](C)[C@H](CN(C)C(=O)Nc2ccc3c(c2)OCO3)Oc2ncc(Br)cc2C1=O` was -2.87%; that for `Cc1[nH]c(N)nc(=S)c1CCCNc1ccccc1` was 4.94%.
As for `CCCCN(C(=O)C1CCC1)c1c(N)n(Cc2ccccc2)c(=O)[nH]c1=O`, the inhibition is -1.05%.
For `Cc1cc(F)ccc1NC(=O)C(C)n1c2ccccc2c2nc(=O)cc(C)n21` (centres undefined), the inhibition is -1.13%.
With `Cc1cccc(OCC(O)CN2CCN(CCN3C(=O)c4cccc5cccc(c45)C3=O)CC2)c1C` (centres undefined) the figure was 8.73%; with `Cn1c2ccccc2c(=O)c2c(=O)n(Cc3ccco3)c(COc3ccccc3)nc21`, 69% (active); with `O=S(=O)(c1ccc(Cl)cc1)N1CCCN(c2ccc(C(F)(F)F)cn2)CC1`, 2.43%.
The value for `C=CCOc1cccc(C2C(C(=O)c3ccc(C)o3)=C(O)C(=O)N2c2nnc(C)s2)c1` (centres undefined) was 0.72%; that for `CCOC1=C2CN(S(=O)(=O)c3ccc(C)cc3)[C@H](c3cccs3)C[C@H]2[C@H]2C(=O)N(c3ccccc3)C(=O)[C@H]2C1` was 0.231%; that for `Cc1cccc(C)c1NC1=NC(=S)N(c2ccc(N(C)C)cc2)C1(C)C` was -0.864%.
With `COc1ccc(-c2oc3ncn(Cc4ccco4)c(=N)c3c2-c2ccc(OC)cc2)cc1` the figure was 3.1%; with `Nc1ccc2nc3c(=O)[nH]c(=S)[nH]c3nc2c1`, 85% (active).
Regarding `O=C(CO/N=C/c1ccccc1OC(F)F)NC1CCCC1`, the inhibition was -0.427%.
With `COC(=O)c1sc(C(F)(F)F)c(-c2ccccc2)c1S(=O)(=O)N(C)C` the figure was -0.149%.
The value for `O=C(CC(=O)N/N=C\c1cccc(Cl)c1Cl)NCc1ccccc1` was -1.17%; that for `COc1ccc(CCNc2ncnc3c2nnn3Cc2ccccc2)cc1` was 1.88%; that for `CCCNC(=O)NC(=O)COC(=O)CC(NC(N)=O)c1ccc(Cl)cc1` (centres undefined) was -1.19%.
The value for `CCN(CC)C(=O)CS(=O)CC(=O)Nc1cc(OCCOC)c(Cl)cc1Cl` (centres undefined) was -0.0342%; that for `CCN1CCN(C(=O)c2cc3cc4ccc(OC)cc4nc3s2)CC1` was 0.833%.
For the compound `OCCC#Cc1ccc(CN2CCN(Cc3ccsc3)C(CCO)C2)cc1` (centres undefined), the inhibition is 1.89%.
With `O=C(Cn1c(=O)n(Cc2ccco2)c(=O)c2ccccc21)NCC1CCCO1` (centres undefined) the figure was -0.056%; with `O=C(Nc1cc(S(=O)(=O)N2CCOCC2)ccc1N1CCOCC1)c1c(F)cccc1Cl`, -0.613%.
As for `CCOc1ccccc1NC(=O)C1CCCN(C(=O)Nc2ccccc2)C1` (centres undefined), the inhibition is -1.09%.
`Cc1ccccc1NC(=O)Cc1nc(COC(=O)CNC(=O)c2ccc(Cl)cc2Cl)cs1`: the inhibition was 0.684%.
With `COc1ccccc1C(CNC(=O)c1cccc(NS(=O)(=O)c2ccc(Br)cc2)c1)N(C)C` (centres undefined) the figure was -1.5%.
The value for `Cc1csc(=O)n1CC(=O)Nc1ccc(S(C)(=O)=O)cc1` was 0.0764%.
The value for `O=C(NCc1cccnc1)c1cc(C2CCCN(C(=O)CCCc3ccccc3)C2)on1` (centres undefined) was -0.488%.
